Data from PubChem BioAssay AID623976 (Vanderbilt High Throughput Screening Facility, 2012).

Molecular target: G protein-activated inward rectifier potassium channel 4 (Homo sapiens) + G protein-activated inward rectifier potassium channel 1 (Homo sapiens) (UniProt P48544+P48549)
Test: activation of Ba2+-sensitive GIRK1/4 currents – HEK-293 hGIRK1/4, whole-cell patch clamp, confirmation (AID 623976)
Settings: HEK-293 hGIRK1/4, whole-cell patch clamp Ba2+-sensitive current
Method in brief: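 Compound – concentration series of compound · Test system – HEK-293 cells stably expressing human GIRK1/4 channels · Times – recording 24-72 h post-plating · Evaluation – capacitance-normalized Ba2+-sensitive steady-state current density, four-parameter logistic EC50 · Medium – 20K external solution, KCl pipette solution · Measured by – whole-cell voltage clamp at -70 mV, 2 mM BaCl2-sensitive current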

Chain of G protein-activated inward rectifier potassium channel 4 (Homo sapiens) + G protein-activated inward rectifier potassium channel 1 (Homo sapiens) (P48544 whole entry, looked up): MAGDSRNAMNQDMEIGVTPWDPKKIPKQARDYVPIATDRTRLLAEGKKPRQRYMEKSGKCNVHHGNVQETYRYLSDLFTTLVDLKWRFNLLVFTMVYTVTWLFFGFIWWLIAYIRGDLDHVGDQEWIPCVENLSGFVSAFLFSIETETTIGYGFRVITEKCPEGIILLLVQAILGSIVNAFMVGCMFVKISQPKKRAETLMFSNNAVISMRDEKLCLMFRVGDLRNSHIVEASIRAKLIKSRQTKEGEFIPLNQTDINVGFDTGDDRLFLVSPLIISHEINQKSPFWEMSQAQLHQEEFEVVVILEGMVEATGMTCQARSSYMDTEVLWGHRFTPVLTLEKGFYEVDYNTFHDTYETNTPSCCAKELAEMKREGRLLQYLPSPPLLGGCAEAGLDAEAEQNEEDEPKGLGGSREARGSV
Chain of G protein-activated inward rectifier potassium channel 4 (Homo sapiens) + G protein-activated inward rectifier potassium channel 1 (Homo sapiens) (P48549 whole entry, looked up): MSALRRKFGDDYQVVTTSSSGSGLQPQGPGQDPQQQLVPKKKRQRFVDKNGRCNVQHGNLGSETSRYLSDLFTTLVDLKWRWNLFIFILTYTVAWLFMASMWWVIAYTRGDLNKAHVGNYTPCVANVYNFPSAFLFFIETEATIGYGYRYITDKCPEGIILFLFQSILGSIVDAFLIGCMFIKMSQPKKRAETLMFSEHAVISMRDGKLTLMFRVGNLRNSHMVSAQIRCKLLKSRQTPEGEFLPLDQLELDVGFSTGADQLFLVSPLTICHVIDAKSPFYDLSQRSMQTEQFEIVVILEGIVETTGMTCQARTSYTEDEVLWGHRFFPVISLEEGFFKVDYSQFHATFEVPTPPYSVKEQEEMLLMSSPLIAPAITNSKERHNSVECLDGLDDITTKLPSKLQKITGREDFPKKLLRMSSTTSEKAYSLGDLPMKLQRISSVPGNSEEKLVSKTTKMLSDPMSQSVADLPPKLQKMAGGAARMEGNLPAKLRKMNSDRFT

EC50: 1590 nM
SMILES: Cc1cc(NC(=O)Nc2ccc(F)c(F)c2)n(-c2ccccc2)n1
